Inhibition and Activity data for 8 compounds are collected here from ChEMBL document CHEMBL5370663, “Neurite Outgrowth-Inducing Drimane-Type Sesquiterpenoids Isolated from Cultures of the Polypore Abundisporus violaceus MUCL 56355” (J Nat Prod, 2023).

For one data set, the system named is Candida albicans. Put plainly: Antifungal activity against Candida albicans DSM 1665 assessed as fungal growth inhibition at 66.7 to 0.52 microg/ml incubated overnight by serial dilution assay. It is filed as functional, organism-based. The following applies: dose 66.7-0.52 µg/ml. A digest of the protocol:
(§1)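 Broth microdilution MIC. Compounds diluted in methanol across 66.7–0.52 μg/mL; incubated overnight. MIC is the lowest concentration with no visible growth of the test strain. Positive controls were ciprofloxacin, kanamycin, gentamycin and oxytetracycline for bacteria and nystatin for fungi.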

Another data set concerns Bacillus subtilis. In words: Antibacterial activity against Bacillus subtilis DSM 10 assessed as bacterial growth inhibition at 66.7 to 0.52 microg/ml incubated overnight by serial dilution assay. It is filed as functional, organism-based. Conditions: dose 66.7-0.52 µg/ml. Summed up: as §1
A further data set relates to Mucor hiemalis. In words: Antifungal activity against Mucor hiemalis DSM 2656 assessed as fungal growth inhibition at 66.7 to 0.52 microg/mlincubated overnight by serial dilution assay. It counts as functional, organism-based. The following applies: dose 66.7-0.52 µg/ml. A digest of the protocol:
as §1

Another data set relates to Pseudomonas aeruginosa. Put plainly: Antibacterial activity against Pseudomonas aeruginosa PA14 assessed as bacterial growth inhibition at 66.7 to 0.52 microg/ml incubated overnight by serial dilution assay. It is filed as functional, organism-based. Conditions: dose 66.7-0.52 µg/ml. A digest of the protocol: as §1
For a further data set, the system named is L929. In words: Cytotoxicity against mouse L929 cells incubated for 5 days by MTT assay. It is filed as toxicity, cell-based. The following applies: l929, 120 h, time 5 day. A digest of the protocol: (§2)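 MTT viability test in 96-well plates on KB3.1 (human endocervical adenocarcinoma) and L929 (mouse fibroblast) lines, reported as IC50; epothilone B positive control.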
For orientation: Tetrazolium assays rely on reduction of a dye to a coloured formazan, in cell work by metabolically active cells.

For another data set, the system named is Escherichia coli. Put plainly: Antibacterial activity against Escherichia coli DSM 1116 assessed as bacterial growth inhibition at 66.7 to 0.52 microg/ml incubated overnight by serial dilution assay. It counts as functional, organism-based. The following applies: dose 66.7-0.52 µg/ml. A digest of the protocol: as §1
The next data set concerns Rhodotorula glutinis. Put plainly: Antifungal activity against Rhodotorula glutinis DSM 10134 assessed as fungal growth inhibition at 66.7 to 0.52 microg/ml incubated overnight by serial dilution assay. It counts as functional, organism-based. Conditions: dose 66.7-0.52 µg/ml. Summed up:
as §1

The test system of a further data set is Staphylococcus aureus. Put plainly: Antibacterial activity against Staphylococcus aureus DSM 346 assessed as bacterial growth inhibition at 66.7 to 0.52 microg/ml incubated overnight by serial dilution assay. It counts as functional, organism-based. Conditions: dose 66.7-0.52 µg/ml. A digest of the protocol: as §1
Another data set concerns PC-12. Put plainly: Induction of neurite outgrowth in NGF-treated rat PC12 cells at 5 ug/mL measured after 48 hrs by phase contrast microscopy. It is filed as functional, cell-based. The following applies: dose 5.0 µg/ml. Summed up:
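PC-12 cells grown in RPMI-1640 with 10% heat-inactivated horse serum, 5% FBS and 2 mM L-glutamine. Seeded at 1.5 × 10^4 cells/well on collagen IV and allowed to attach 6 h at 37 °C, 7.5% CO2. Medium then switched to differentiation medium (1% horse serum) with compound at 5 μg/mL plus NGF 5 ng/mL; DMSO control. Mean neurite length from phase-contrast live imaging at 48 h; five independent experiments, one-tailed t-test.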

In another data set the test system is Wickerhamomyces anomalus. In words: Antifungal activity against Pichia anomala DSM 6766 assessed as fungal growth inhibition at 66.7 to 0.52 microg/ml incubated overnight by serial dilution assay. It counts as functional, organism-based. The following applies: dose 66.7-0.52 µg/ml. A digest of the protocol: as §1
A further data set deals with Acinetobacter baumannii. In words: Antibacterial activity against Acinetobacter baumannii DSM 30008 assessed as bacterial growth inhibition at 66.7 to 0.52 microg/ml incubated overnight by serial dilution assay. It is filed as functional, organism-based. Conditions: dose 66.7-0.52 µg/ml. A digest of the protocol:
as §1

The next data set has as its system KB 3-1. In words: Cytotoxicity against human KB-3-1 cells incubated for 5 days by MTT assay. The following applies: kb 3-1, 120 h, time 5 day. It counts as toxicity, cell-based. A digest of the protocol:
as §2

Data set [1] concerns Chromobacterium violaceum. Put plainly: Antibacterial activity against Chromobacterium violaceum DSM 30191 assessed as bacterial growth inhibition at 66.7 to 0.52 microg/ml incubated overnight by serial dilution assay. It is filed as functional, organism-based. Conditions: dose 66.7-0.52 µg/ml. Summed up: as §1
The test system of data set [2] is Mycolicibacterium smegmatis. Put plainly: Antibacterial activity against Mycobacterium smegmatis ATCC 700084 assessed as bacterial growth inhibition at 66.7 to 0.52 microg/ml incubated overnight by serial dilution assay. It counts as functional, organism-based. Conditions: dose 66.7-0.52 µg/ml. A digest of the protocol:
as §1

Data set [3] deals with Schizosaccharomyces pombe. Put plainly: Antifungal activity against Schizosaccharomyces pombe DSM 70572 assessed as fungal growth inhibition at 66.7 to 0.52 microg/ml incubated overnight by serial dilution assay. It counts as functional, organism-based. The following applies: dose 66.7-0.52 µg/ml. A digest of the protocol: as §1

Active and inactive are the calls of the source. The rule behind the calls is not given here.

Turning to `C[C@@]12C=C(CO)C(=O)C[C@H]1[C@](C)(C(=O)O)CC[C@@H]2O`, the inhibition result in the data set with Candida albicans, with Bacillus subtilis, with Mucor hiemalis, in the data set with Pseudomonas aeruginosa, with Escherichia coli and with Rhodotorula glutinis was “inactive” each time. In addition, the inhibition entry (with Staphylococcus aureus; in the data set on Wickerhamomyces anomalus; in the data set on Acinetobacter baumannii; in data set [1]; in data set [2]; in data set [3]) was “inactive” throughout. Moreover, the Activity entry with L929 and with KB 3-1 was “Non-Toxic” in each case. Moreover, in the data set with PC-12, the result was Active.
Take `C[C@@]12C=C(CO)[C@@H](O)C[C@H]1[C@](C)(C(=O)O)CCC2`: the inhibition result in the data set with Candida albicans, in the data set with Bacillus subtilis, with Mucor hiemalis, with Pseudomonas aeruginosa, in the data set on Escherichia coli and in the data set with Rhodotorula glutinis was “inactive” each time. Further, the inhibition entry (in the data set on Staphylococcus aureus; in the data set on Wickerhamomyces anomalus; in the data set with Acinetobacter baumannii; in data set [1]; in [2]; in data set [3]) was “inactive” in each case. The Activity entry in the data set on L929 and in the data set with KB 3-1 was “Non-Toxic” each time. For the same compound, the outcome with PC-12 was Active.
Turning to `C[C@@]1(C(=O)O)CCC[C@]2(C)c3cocc3C(=O)C[C@@H]12`, the inhibition result in the data set with Candida albicans, in the data set with Bacillus subtilis, with Mucor hiemalis, in the data set on Pseudomonas aeruginosa, in the data set with Escherichia coli and with Rhodotorula glutinis was “inactive” in each case. In addition, the inhibition entry (in the data set with Staphylococcus aureus; in the data set on Wickerhamomyces anomalus; with Acinetobacter baumannii; in data set [1]; in data set [2]; in data set [3]) was “inactive” in each case. Further, the Activity entry in the data set with L929 and in the data set on KB 3-1 was “Non-Toxic” each time. In addition, the outcome with PC-12 was Active.
As for `C[C@]12CCC[C@@](C)(C(=O)O)[C@@H]1CC=C1CO[C@H](O)[C@@H]12`, the inhibition result in the data set with Candida albicans, with Bacillus subtilis, in the data set with Mucor hiemalis, in the data set on Pseudomonas aeruginosa, in the data set on Escherichia coli and with Rhodotorula glutinis was “inactive” in each case. The inhibition entry (in the data set on Staphylococcus aureus; in the data set on Wickerhamomyces anomalus; in the data set with Acinetobacter baumannii; in [1]; in [2]; in data set [3]) was “inactive” in each case. Further, the Activity entry with L929 and in the data set on KB 3-1 was “Non-Toxic” each time. Besides, the outcome with PC-12 was Active.
Regarding `COC(=O)[C@H]1C(C(=O)O)=CC[C@@H]2[C@]1(C)CCC[C@@]2(C)C(=O)O`, the inhibition entry in the data set with Candida albicans, with Bacillus subtilis, with Mucor hiemalis, with Pseudomonas aeruginosa, in the data set on Escherichia coli and with Rhodotorula glutinis was “inactive” in each case. For the same compound, the inhibition result (in the data set with Staphylococcus aureus; with Wickerhamomyces anomalus; with Acinetobacter baumannii; in [1]; in data set [2]; in data set [3]) was “inactive” in each case. For the same compound, the Activity entry in the data set with L929 and in the data set on KB 3-1 was “Non-Toxic” each time.
On to `C[C@@]12C=C(C(=O)O)[C@@H](O)C[C@H]1[C@](C)(C(=O)O)CCC2`, for which the inhibition result with Candida albicans, in the data set on Bacillus subtilis, with Mucor hiemalis, in the data set with Pseudomonas aeruginosa, with Escherichia coli and in the data set on Rhodotorula glutinis was “inactive” throughout. In addition, the inhibition result (in the data set on Staphylococcus aureus; in the data set with Wickerhamomyces anomalus; in the data set on Acinetobacter baumannii; in [1]; in [2]; in [3]) was “inactive” in each case. Further, the Activity result in the data set with L929 and with KB 3-1 was “Non-Toxic” each time. The result in the data set with PC-12 was Active.
For `C[C@]12CCC[C@@](C)(C(=O)O)[C@@H]1CC=C(CO)[C@H]2C=O`, the inhibition entry in the data set on Candida albicans, with Bacillus subtilis, in the data set with Mucor hiemalis, in the data set on Pseudomonas aeruginosa, with Escherichia coli and with Rhodotorula glutinis was “inactive” in each case. The inhibition result (with Staphylococcus aureus; in the data set on Wickerhamomyces anomalus; in the data set with Acinetobacter baumannii; in data set [1]; in data set [2]; in [3]) was “inactive” throughout. The Activity result in the data set on L929 and with KB 3-1 was “Non-Toxic” each time. The result in the data set with PC-12 was Active.
Take `C[C@@]1(C(=O)O)CCC[C@]2(C)C3=C(COC3=O)C(=O)C[C@@H]12`: the inhibition entry in the data set on Candida albicans, in the data set on Bacillus subtilis, with Mucor hiemalis, in the data set on Pseudomonas aeruginosa, in the data set with Escherichia coli and in the data set with Rhodotorula glutinis was “inactive” throughout. Besides, the inhibition entry (in the data set with Staphylococcus aureus; with Wickerhamomyces anomalus; in the data set with Acinetobacter baumannii; in [1]; in data set [2]; in [3]) was “inactive” in each case. The Activity entry with L929 and with KB 3-1 was “Non-Toxic” each time.
